Experimental data collected from several papers.
TRPM8: Transient receptor potential cation channel subfamily M member 8 (TRPM8, Homo sapiens, UniProt Q7Z2W7)
LATS2: Serine/threonine-protein kinase LATS2 (LATS2, Homo sapiens, UniProt Q9NRM7)
AKR1B1: Aldo-keto reductase family 1 member B1 (AKR1B1, Homo sapiens, UniProt P15121)
SLC6A6: Sodium- and chloride-dependent taurine transporter (SLC6A6, Homo sapiens, UniProt P31641)

With `COc1ccc(NC(=O)[C@@H]2C[C@H](C)CC[C@H]2C(C)C)cc1` the EC50 was 4 µM (TRPM8; ion current; agonist; patch clamp).
The IC50 of `Fc1c[nH]c2nccc(-c3ccc(C4CCNCC4)cc3)c12` is reported as 0.011 µM (LATS2; enzyme activity; inhibitor; radiometric).
With `COc1cc(/C=N/NC(=S)N/N=C\c2ccc(Cl)c(Cl)c2)ccc1Oc1ccnc2cc(Cl)ccc12` the IC50 was 13.4 µM (AKR1B1; enzyme activity; inhibitor; absorbance).
`CCCCCCCP(=O)(C(C)C)C(C)C` has an EC50 of 4.73 µM (TRPM8; calcium signal; agonist).
`NCCCC(=O)O` has a Kd of 26 µM (SLC6A6; binding; MST).
`COc1cc(/C=N/NC(=S)N/N=C\c2ccc(CCl)cc2)ccc1Oc1ccnc2cc(Cl)ccc12` has an IC50 of 20.4 µM (AKR1B1; enzyme activity; inhibitor; absorbance).
The EC50 of `O=C1NC(c2cccc([N+](=O)[O-])c2)=CCN1c1ccccc1O` is reported as 0.412 µM (TRPM8; ion current; agonist; patch clamp).
With `CCCCC(=O)Nc1ccc(-c2ccc3ncn(CCC)c(=O)c3c2)cn1` the Kd was 0.123 µM (Phosphatidylinositol 5-phosphate 4-kinase type-2 gamma (PIP4K2C, Homo sapiens, UniProt Q8TBX8, del300-341); binding; ITC).
For `COc1cc(/C=N/NC(=S)NN=Cc2ccc(CO)o2)ccc1Oc1ccnc2cc(Cl)ccc12`, the IC50 was 21.3 µM (AKR1B1; enzyme activity; inhibitor; absorbance).
`Cc1cc(-c2ccnc3[nH]cc(F)c23)cc(F)c1[C@@]1(O)[C@H](C)CN(C2CCS(=O)(=O)CC2)C[C@@H]1C` gave a Kd of 0.0017 µM (LATS2; binding; TR-FRET).
For `COc1cc(/C=N/NC(=S)N/N=C/c2ccccc2)ccc1Oc1ccnc2cc(Cl)ccc12`, the IC50 was 17.2 µM (AKR1B1; enzyme activity; inhibitor; absorbance).
For `CCOc1cccc(C2CC(=O)Nc3c2c(C)nn3-c2ccc3nncn3n2)c1` (stereo not shown), the Kd was 10 µM (DNA damage-binding protein 1 (DDB1, Homo sapiens, UniProt Q16531); binding; SPR).
For `CCNC(=O)C1CC(C)CCC1C(C)C` (stereo not shown), the EC50 was 8.36 µM (TRPM8; calcium signal; agonist).
`N=C(N)NCC(=O)O` gave a Kd of 35.8 µM (SLC6A6; binding; MST).
For `OC1(c2ccc(-c3ccnc4[nH]cc(F)c34)cc2)CCNCC1`, the IC50 was 0.0057 µM (LATS2; enzyme activity; inhibitor; radiometric).
With `Cc1ncsc1-c1ccc(CNC(=O)[C@@H]2C[C@@H](O)CN2C(=O)[C@@H](NC(=O)COCCOCCOCCNC(=O)C[C@@H]2N=C(c3ccc(Cl)cc3)c3c(sc(C)c3C)-n3c(C)nnc32)C(C)(C)C)cc1` the Kd was 9.6 µM (Platelet glycoprotein 4 (CD36, Homo sapiens, UniProt P16671); binding; SPR).
